Assays:
[1] = Toxicity in human erythrocytes assessed as hemolysis at 25 uM after 24 hrs by spectrophotometry; type: cell-based, Erythrocyte; conditions: read-out: Activity
In short: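 Citrated human blood was washed repeatedly in ice-cold PBS and made into a 2% w/v suspension. It was mixed 1:1 with compound in PBS and incubated 24 h at 37 °C. Supernatant hemoglobin was read at 405 nm. Percent hemolysis = (A at 24 h − A at 0 h) / water-lysis A × 100. Water gave 100% lysis, PBS served as negative control. Run in quintuplicate.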

Trypanosoma cruzi [2] = test: Antitrypanosomal activity against Trypanosoma cruzi Tulahuen 2 epimastigotes assessed as inhibition of parasite growth at 25 uM after 5 days by spectrophotometric analysis; type: functional; conditions: Tulahuen 2, 120 h, read-out: GI
In short: (§1)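 Tulahuen 2 epimastigotes were grown in BHI-Tryptose with 5% fetal calf serum at 28 °C, harvested in late log phase and seeded at 2 × 10^6/mL. Compound came from DMSO stock (final DMSO ≤1%, vehicle control). A590 was read at day 0 and day 5, and % inhibition was taken against the control. IC50 was the concentration halving control absorbance. Values are the mean of three experiments.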

Trypanosoma cruzi [3] = test: Antitrypanosomal activity against Trypanosoma cruzi Tulahuen 2 epimastigotes assessed as inhibition of parasite growth after 5 days by spectrophotometric analysis; type: functional, organism-based; conditions: Tulahuen 2, 120 h; in short: as §1
[4] = Selectivity index, ratio of growth inhibition of Trypanosoma cruzi Tulahuen 2 epimastigotes at 25 uM to hemolysis of human erythrocytes at 25 uM
In short: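 This is a ratio of two values. One is the % epimastigote growth inhibition (A590, day 5 versus day 0, against a DMSO control). The other is the % erythrocyte lysis (A405 after 24 h at 37 °C, relative to water lysis). Both are measured at the same compound concentration.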

[5] = target: Cruzipain (Trypanosoma cruzi) (UniProt P25779); test: Inhibition of Trypanosoma cruzi cruzipain using Z-Phe-Arg-AMC as substrate at 100 uM preincubated for 5 mins before substrate addition measured after 10 mins by spectrofluorometry
Cruzipain (Trypanosoma cruzi), sequence (P25779 123-467 limits assumed): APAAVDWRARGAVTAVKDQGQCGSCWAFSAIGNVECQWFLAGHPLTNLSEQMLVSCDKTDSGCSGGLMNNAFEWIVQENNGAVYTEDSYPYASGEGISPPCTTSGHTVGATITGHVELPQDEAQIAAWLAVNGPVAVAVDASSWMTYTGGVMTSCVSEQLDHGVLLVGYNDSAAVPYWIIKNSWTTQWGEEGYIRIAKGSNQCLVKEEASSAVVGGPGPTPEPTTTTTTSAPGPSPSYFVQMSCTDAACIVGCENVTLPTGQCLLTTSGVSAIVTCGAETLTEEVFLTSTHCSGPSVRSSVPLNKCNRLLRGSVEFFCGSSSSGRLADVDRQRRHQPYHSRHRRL
In short: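 Cruzipain was preincubated 5 min at room temperature with compound in 50 mM PBS pH 7.3 or acetate buffer pH 5.3 containing 5 mM DTT. Z-Phe-Arg-AMC was then added. Fluorescence (ex 380/em 460 nm) was followed 10 min at room temperature. Final DMSO was ≤10%, the solvent-only control was used, and a reference thiosemicarbazone inhibitor was included. Values are means of at least three experiments.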

Compound	IC50 (Trypanosoma cruzi [3]) [µM]	inhibition [5] [%]	hemolysis at 24 h, 25 µM [1] [%]	inhibition of growth at 25 µM (Trypanosoma cruzi [2]) [%]	Ratio [4]
S=C(N/N=C1\CCc2ccccc21)Nc1ccc(Cl)cc1	25		0.1	50.8	508
Cc1ccc(NC(=S)N/N=C2\CCc3ccccc32)cc1	5.9		1.6	76	47.5
C[C@@H]1[C@H](O)[C@@H](C)/C=C/C=C/C=C/C=C/C=C/C=C/C=C/[C@H](O[C@@H]2O[C@H](C)[C@@H](O)[C@H](N)[C@@H]2O)C[C@@H]2O[C@](O)(C[C@@H](O)C[C@@H](O)[C@H](O)CC[C@@H](O)C[C@@H](O)CC(=O)O[C@H]1C)C[C@H](O)[C@H]2C(=O)O [AMPHOTERICIN B]	0.152		100	100	1
COc1cc2c(cc1OC)/C(=N/NC(N)=S)CC2	> 50	1.7	0.1	19	190
COc1cc2c(cc1OC)/C(=N/NC(=S)Nc1ccc(Cl)cc1)CC2	1	67	0.1	77	770
S=C(N/N=C1\CCc2ccccc21)Nc1ccccc1	7.7		2.7	69.6	25.8
CC/C(=N\N=C(\N)S)c1cccc(Br)c1		100			
CC1CS(=O)(=O)CCN1/N=C/c1ccc([N+](=O)[O-])o1 (centres undefined) [NIFURTIMOX]				100	
Cc1cc2c(c(C)c1Cl)CC/C2=N\NC(N)=S	7.8		0.1	83.7	837
COc1cccc2c1CC/C2=N\NC(N)=S	6.2	9.8	1	84.2	84.2
COc1cc2c(cc1OC)/C(=N/NC(=S)Nc1ccccc1)CC2	1	0	0.4	67.5	168.8
NC(=S)N/N=C1\CCc2c1cccc2[N+](=O)[O-]	> 50		4.5	22	4.9
COc1cc2c(cc1OC)/C(=N/NC(=S)Nc1ccc(C)cc1)CC2	3		4.2	77.7	18.5
NC(=S)N/N=C1\CCc2ccc([N+](=O)[O-])cc21	> 50	24	0.1	3.1	310
Cc1cc(C)c2c(c1Br)CC/C2=N\NC(N)=S	5.7		7.7	100	12.9
COc1ccc2c(c1OC)CC/C2=N\NC(N)=S	1.8	61	0.1	98.9	989
Cc1cc2c(c(C)c1Cl)/C(=N/NC(N)=S)CC2	> 50		2.8	14.4	5.1
Cc1cc(Br)c(C)c2c1/C(=N/NC(N)=S)CC2	25		2.4	51	21.2

Continued, in another order:

IC50 (Trypanosoma cruzi [3]) [µM]	inhibition [5] [%]	Compound	hemolysis at 24 h, 25 µM [1] [%]	inhibition of growth at 25 µM (Trypanosoma cruzi [2]) [%]	Ratio [4]
7.5	0	COc1ccc2c(c1)/C(=N/NC(N)=S)CC2	7.5	100	13.3
2.3		NC(=S)N/N=C1\CCc2cc(Br)ccc21	2.4	98.8	41.2
18.6		NC(=S)N/N=C1\CCc2ccccc21	0.2	80.8	404
3.6		Cc1ccc2c(c1)CC/C2=N\NC(N)=S	0.5	100	200
> 50		NC(=S)N/N=C1\CCc2cc(Cl)ccc21	0.1	1.7	170
4		Cc1cccc2c1CC/C2=N\NC(N)=S	0.1	98.5	985
7.5		COc1ccc2c(c1)CC/C2=N\NC(N)=S	0.8	92.1	115.1
4.3		Cc1cc(C)c2c(c1)CC/C2=N\NC(N)=S	0.1	66.5	665
8.3		NC(=S)N/N=C1\CCc2cc(F)ccc21	0.2	84.2	421

Reference: ChEMBL document CHEMBL1914328, “Thiosemicarbazones derived from 1-indanones as new anti-Trypanosoma cruzi agents” (Bioorg Med Chem, 2011)
